This excerpt belongs to a sample that is enriched for hits.
HCT116 PTEN-null – growth suppressors of cells with PTEN tumor suppressor deletion; HCT116 PTEN-null viability, CellTiter-Glo, 60 h; active compounds read low; viability, % at 10 µM; 140,000 tested, 1.2% active; AID 827;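 active = viability at or below a set limit, 4 SD under the median of all tested compounds, cut at about 3.7% in these data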;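 note: PTEN knockout HCT116 line with beta catenin targeted HCT116 as companion control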
HUVEC prolif 384 – human endothelial cell proliferation inhibition; HUVEC proliferation, CellTiter-Glo luminescence, 72 h; active compounds read low; viability, % at 10 µM (by protocol); 86,000 tested, 1.1% active;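 active = viability at or below 30%; inactive = viability above 30%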;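 note: 100% = median luminescence of DMSO-only cell control wells on each plate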
HCT116 bCat-KO – beta-catenin-lacking colon tumor cell growth suppression | 140,000 tested, 1.5% active | viability, % at 10 µM | HCT116 beta-catenin knockout viability, CellTiter-Glo, 60 h; active compounds read low;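 active = viability at or under a set limit, the compound median less 4 SD, cut at about 6% in these data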;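 note: 0% = Hyamine 1622 control at 20 µM and 100% = untreated cell control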
Lung fibro prol – blocks proliferation of human lung fibroblasts. LL 47 human lung fibroblast viability, ATP luminescence; active compounds read low. viability, % at 10 µM. 85,000 tested, 1.1% active. AID 719;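 active = viability at or below 50% in the single dose screen; inactive = viability above 50%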;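 note: compound exposure lasted 72 h before the ATP readout; 100% = median luminescence of untreated cell-only wells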
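Test system: LL 47 human lung fibroblasts / Incubation: 72 h compound exposure at 37 °C after overnight plating / Technique: luminescent ATP detection, CellTiter-Glo / Compound dosing: 0.1% DMSO in all compound wells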
H69AR inhibit – blocks growth of human H69AR lung tumor cells | H69AR lung tumor viability, ATP luminescence, 72 h; active compounds read low | 85,000 tested, 6% active | viability, % at 10 µM;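 active = viability at or below 40%; inactive = viability above 40%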;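 note: multidrug resistant small cell line overexpressing MRP-1 efflux transporter; 100% = mean luminescence of untreated control wells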
The depositor's hits bear a star; · = no result given.

SMILES	HCT116 PTEN-null	HUVEC prolif 384	HCT116 bCat-KO	Lung fibro prol	H69AR inhibit
CCOc1nc(C#N)nc(N2CCCCC2)n1	41.8	105.9	50.1	95.5	90.8
NNc1ncnc2c1cnn2-c1ccccc1	77.0	72.9	75.5	91.5	20.3*
COc1ccc(Nc2ccc3c(c2)=NC2(CCCCC2)[N+]=3[O-])cc1	1.2*	·	1.1*	·	·
O=S1(=O)c2ccccc2N=NN1Cc1cc(Cl)cc(Cl)c1	80.0	78.2	71.3	47.0*	1.2*
O=C(CCCn1c(=O)c2sccc2n(Cc2ccc(F)cc2)c1=O)NCc1ccco1	58.2	68.7	61.2	95.6	22.3*
COc1cccc(C(=O)Nc2ccc3nc(N4CCN(c5ncccn5)CC4)cc(C)c3c2)c1OC	1.7*	·	2.0*	·	·
CCOC(=O)c1oc2ccc(S(=O)(=O)n3nc(-c4ccc(OC)cc4)cc3N)cc2c1C	26.0	74.3	20.5	78.9	26.7*
COc1cccc(/C=C(/C#N)c2ccc(F)cc2)c1OCc1cccc(C(=O)O)c1	101.3	·	98.6	·	·
Cc1ccc(S(=O)(=O)Cc2ccc(C(=O)N3CCN(c4ccccn4)CC3)o2)cc1	93.6	97.4	87.0	105.2	77.0
Cc1cc(N)n2ncc(-c3ccc(Cl)cc3)c2n1	51.6	36.2	54.7	46.3*	42.1
CC(C)(C)NS(=O)(=O)c1ccc2nc(NC(=O)Cc3cccs3)sc2c1	55.4	47.9	65.5	65.4	27.6*
Cc1ccc2nc(-c3ccccn3)cc(C(=O)N3CCN(c4ncccn4)CC3)c2c1	75.0	80.5	78.5	106.5	56.8
Cc1cccc(C(=O)OCc2cnc(Cl)s2)c1	95.0	·	111.0	·	·
CN1CCN(c2ccccc2NC(=O)c2cccc(OCc3ccccc3)c2)CC1	35.1	8.2*	26.7	76.0	11.4*
CC(=O)N1C(=S)NC(=O)/C1=C1/C(=O)N(CC(=O)Nc2cccc(C)c2)c2ccccc21	92.8	·	87.3	·	·
CCOc1ccc(S(=O)(=O)Nc2cc(OC)ccc2OC)cc1	8.6	49.7	14.1	100.1	22.9*
O=C1CC(c2cccs2)c2cc3c(cc2N1)OCCO3 (stereo not drawn)	69.4	94.9	76.2	93.7	18.2*
CC(C)(C)n1nnnc1CN(Cc1ccco1)Cc1cc2cc3c(cc2[nH]c1=O)OCO3	71.0	81.5	76.2	85.9	35.4*
Cc1ccc(C)c(NC(=S)NC(NC(=O)OCc2ccccc2)C(Cl)(Cl)Cl)c1 (stereo not drawn)	92.4	·	84.2	·	·
CC1CN(Cc2nc3c(c(=O)n(C)c(=O)n3C)n2CC(=O)c2ccccc2)CC(C)O1 (stereo not drawn)	96.4	104.2	92.5	97.4	·
Cc1ccc(-c2cc(C(=O)N3CCN(c4ncccn4)CC3)c3ccccc3n2)cc1	38.7	70.8	48.1	·	11.4*
CC1=CC(C)(C)Nc2ccc(OC(=O)CN3C(=O)CCC3=O)cc21	1.5*	·	1.0*	·	·
O=C(Nc1cccc(S(=O)(=O)Nc2ccccc2Cl)c1)c1ccc(N2CCCC2)c([N+](=O)[O-])c1	89.8	·	95.4	·	·
Cc1ccccc1C(=O)NC(NC(=O)c1ccccc1C)c1cccc([N+](=O)[O-])c1	46.5	·	53.1	·	·
CSc1ccccc1NC(=O)CSCc1ccccc1Br	101.2	·	98.7	·	·
SMILES	HCT116 PTEN-null	HUVEC prolif 384	HCT116 bCat-KO	Lung fibro prol	H69AR inhibit
COc1ccc2cc(CCNC(=O)c3ccc4c(c3)OCO4)c(=O)[nH]c2c1	91.2	93.2	91.0	97.2	83.0
COc1ccc2c(c1)[nH]c1c(=O)n(CC3CCCO3)cnc12 (stereo not drawn)	93.8	97.4	103.7	98.2	86.7
Cc1ccc(-n2c(SCC(=O)Nc3cc(C)on3)nc3c([nH]c4ccccc43)c2=O)cc1	59.6	77.5	79.3	88.7	17.3*
Cc1ccc2nc(NC(=O)c3ccc(Cl)s3)sc2c1	80.4	70.1	86.4	50.8	20.2*
O=C(c1cc(-c2ccncc2)nc2ccccc12)N1CCN(S(=O)(=O)/C=C/c2ccccc2)CC1	66.9	86.6	68.5	95.8	42.6
CCCCNS(=O)(=O)c1ccc(NC(=O)c2c(-c3ccccc3Cl)noc2C)cc1	15.3	68.7	14.3	70.9	33.0*
Cc1nc2ccc(S(=O)(=O)NC(C(=O)Nc3nc4ccc(Cl)cc4s3)C(C)C)cc2s1 (stereo not drawn)	53.5	96.3	48.8	96.4	30.5*
Cc1ccc(-c2nnc(SCC(=O)N3CCOCC3)nc2-c2ccc(C)cc2)cc1	59.1	97.8	49.1	97.6	18.8*
COc1cccc(N2CCN(C(=O)c3[nH]c(C)c(C(C)=O)c3C)CC2)c1	26.2	44.3	25.5	54.2	21.2*
c1ccc(-c2cn3c4c(sc3n2)CCCC4)cc1	46.2	52.4	44.2	67.3	21.4*
Cc1nn2c(N3CCN(C(=O)c4ccco4)CC3)cc(C(C)(C)C)nc2c1-c1ccc(Cl)cc1	67.5	·	79.1	·	·
CCCc1nnc(NC(=O)CN2CCOCC2)s1	·	·	110.6	·	·
COC(=O)c1nc(NC(C)=O)n[nH]1	98.8	102.5	98.9	104.7	93.4
Cc1ccc(CN2CCN(C(=O)c3ccco3)CC2)cc1	97.0	102.5	89.8	98.4	96.1
Cc1ccc(NC(=O)c2ccc(Nc3c([N+](=O)[O-])cc([N+](=O)[O-])cc3[N+](=O)[O-])cc2)cc1	2.3*	·	4.5*	·	·
CCC(C)(C)NC(=O)C(c1ccccc1)N(Cc1cccnc1)C(=O)c1csnn1 (stereo not drawn)	101.0	100.8	95.9	94.8	71.7
COc1cccc(-c2nc(-c3ccccc3)no2)c1	74.1	97.1	73.3	92.7	65.6
O=C(COC(=O)c1cc(-c2ccccc2)nc2ccccc12)Nc1ccc2c(c1)OCO2	117.0	·	86.7	·	·
COc1ccc(C)cc1NS(=O)(=O)c1ccc(NS(=O)(=O)c2ccc(NC(C)=O)cc2)cc1	98.2	92.8	98.2	97.8	94.2
Cc1ccc(NC(=O)COc2cccnc2[N+](=O)[O-])cc1S(=O)(=O)N1CCCCC1	70.9	·	71.0	·	·
CCOc1ccc(NC(=O)c2ccncc2)cc1	85.1	103.0	86.9	111.4	111.4
S=C(NCCc1ccc(Cl)cc1)Nc1ccc(Cl)cc1Cl	24.7	·	41.0	·	·
CCOc1ccc2cc(C#N)c(SCC(=O)NC(C)CC)nc2c1 (stereo not drawn)	93.2	68.4	94.8	101.7	28.6*
Cc1nc(NC(=O)c2ccccc2)sc1-c1csc(Nc2ccc(F)cc2)n1	66.7	·	60.3	·	·
O=C(Nc1cccc(C(F)(F)F)c1)c1ccc2nc(-c3ccco3)c(-c3ccco3)nc2c1	97.6	58.9	102.0	112.7	31.8*
SMILES	HCT116 PTEN-null	HUVEC prolif 384	HCT116 bCat-KO	Lung fibro prol	H69AR inhibit
COC(=O)c1[nH]c2ccc(C)cc2c1NC(=O)NC1CCCCC1	36.1	89.5	5.2*	95.8	49.1
COC(=O)c1cc(/C=C/c2ccccc2)on1	·	·	101.8	·	·
O=C(NCc1ccco1)c1scc2c1OCCO2	93.8	·	91.8	·	·
COc1cc(C(=O)N2c3ccccc3CC2C)cc(OC)c1OC (stereo not drawn)	87.2	92.8	98.6	95.2	38.2*
O=C(N/N=C/c1ccccc1OC(=O)c1ccc2c(c1)OCO2)c1cccc(F)c1	3.4*	·	5.0*	·	·
CCc1ccc2c(c1)[C@]1(C(=O)N2)[C@@H]2C(=O)N(Cc3ccccc3)C(=O)[C@@H]2[C@@H]2CCCN21	85.6	85.6	90.2	91.5	90.8
Cc1ccc2c(c1)c(=O)c1c3n2CCN(C(=O)CCl)C3CC1 (stereo not drawn)	92.8	8.9*	92.2	2.0*	1.5*

Bioassay records: PubChem, SRMLSC
